Source: ChEMBL document CHEMBL3785029, “Synthesis and Characterization of Fatty Acid Conjugates of Niacin and Salicylic Acid” (J Med Chem, 2016)
Active and inactive are the calls of the source. The calls are words filed in the database; no cut-off is given here.

Assays:
[1] = biological target: T1, Sterol regulatory element-binding protein 2 (Homo sapiens) (UniProt Q12772); assay: Inhibition of SREBP2 maturation in human HepG2 cells at 25 uM after overnight incubation by immunoblot analysis in the presence of atorvastatin; type: cell-based
T1 sequence (whole entry): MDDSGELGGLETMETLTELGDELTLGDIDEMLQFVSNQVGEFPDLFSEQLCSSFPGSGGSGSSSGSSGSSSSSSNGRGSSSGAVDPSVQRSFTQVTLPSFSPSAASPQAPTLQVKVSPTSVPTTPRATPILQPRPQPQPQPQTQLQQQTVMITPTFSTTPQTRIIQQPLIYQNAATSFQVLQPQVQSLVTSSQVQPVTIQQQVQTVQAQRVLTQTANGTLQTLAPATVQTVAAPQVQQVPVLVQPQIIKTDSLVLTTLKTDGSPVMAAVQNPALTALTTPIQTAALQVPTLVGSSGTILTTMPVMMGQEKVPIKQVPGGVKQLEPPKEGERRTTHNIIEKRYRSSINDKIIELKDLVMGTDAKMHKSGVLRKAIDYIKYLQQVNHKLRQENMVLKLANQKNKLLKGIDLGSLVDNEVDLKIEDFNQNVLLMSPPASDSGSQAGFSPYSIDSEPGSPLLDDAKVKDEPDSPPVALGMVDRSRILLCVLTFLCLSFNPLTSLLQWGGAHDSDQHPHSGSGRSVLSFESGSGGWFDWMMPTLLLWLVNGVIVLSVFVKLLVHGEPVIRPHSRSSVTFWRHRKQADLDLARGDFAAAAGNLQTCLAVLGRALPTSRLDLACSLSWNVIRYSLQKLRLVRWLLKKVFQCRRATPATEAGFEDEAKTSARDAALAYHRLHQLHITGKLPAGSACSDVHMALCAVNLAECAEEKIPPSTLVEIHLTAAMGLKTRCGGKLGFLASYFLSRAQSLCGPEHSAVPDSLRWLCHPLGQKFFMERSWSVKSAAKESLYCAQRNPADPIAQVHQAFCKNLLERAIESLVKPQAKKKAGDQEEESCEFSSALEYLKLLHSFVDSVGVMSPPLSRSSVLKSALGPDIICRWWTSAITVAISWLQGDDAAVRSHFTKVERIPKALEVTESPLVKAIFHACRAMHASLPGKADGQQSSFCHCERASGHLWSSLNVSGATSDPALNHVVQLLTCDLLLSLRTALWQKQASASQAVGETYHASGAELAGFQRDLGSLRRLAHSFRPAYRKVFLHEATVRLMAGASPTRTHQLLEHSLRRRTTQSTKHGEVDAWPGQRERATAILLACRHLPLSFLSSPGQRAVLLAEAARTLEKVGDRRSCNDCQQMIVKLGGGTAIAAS
Procedure, shortened: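 Human HepG2 cells incubated with compound (25 and 50 µM), alone or together with 10 µM atorvastatin; mature SREBP-2 protein level assessed.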

[2] = Drug uptake in Sprague-Dawley rat liver at 300 mg/kg, qd administered through oral gavage for 7 days measured 2 hrs post last dose by LC/MS/MS analysis; type: ADME, organism-based; settings: read-out: Drug uptake
Plasma [3] = assay: Drug metabolism in Sprague-Dawley rat plasma assessed as linker EPA metabolite (5Z,8Z,11Z,14Z,17Z)-N-(2-aminoethyl)icosa-5,8,11,14,17-pentaenamide formation at 300 mg/kg, qd administered through oral gavage for 7 days measured 2 hrs post last dose by LC/MS/MS analysis; type: ADME, organism-based; settings: in vivo
[4] = Cmax in jugular vein cannulated Sprague-Dawley rat at 30 mg/kg, po measured up to 140 mins; type: ADME, organism-based; design: dose 30 mg/kg, route oral; settings: jugular vein blood
Procedure, shortened: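 Sprague Dawley rats surgically fitted with indwelling jugular vein and portal vein cannulas; oral dosing, then serial blood draws from both portal and jugular veins at 10, 20, 40 min and 1, 2, 4, 6 hr post dose; plasma analysed for parent and metabolites by LC/MS/MS.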

Plasma [5] = assay: Metabolic stability in beagle dog plasma at 5 uM up to 2 hrs by LC-MS-MS analysis; type: ADME, cell-free, Canis lupus familiaris
Procedure, shortened: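 Plasma from each species diluted to 50% with 0.05 M PBS pH 7.4 and prewarmed to 37 °C; compound added at 5 µM final (from DMSO stock diluted in MeOH); triplicate incubations at 37 °C, sampled at 0, 30, 60, 120 min, quenched with acetonitrile containing internal standard, centrifuged, analysed by LC/MS/MS.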

Mus musculus = assay: Inhibition of LDL cholesterol levels in po dosed ApoE*3-Leiden mouse plasma administered for 16 weeks; type: functional, organism-based
Procedure, shortened: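 Transgenic ApoE*3-Leiden mice on high-cholesterol Western-type diet dosed over 16 weeks; plasma PCSK9, total cholesterol, triglycerides and lipoprotein profile (VLDL, LDL) assessed at study end.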

[6] = Cmax in Sprague-Dawley rat at 100 mg/kg, po administered as single dose measured up to 6 hrs post dose by LC/MS/MS analysis; type: ADME, organism-based; design: dose 100 mg/kg, route oral; settings: in vivo
Procedure, shortened: (§1)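 Single oral dose to Sprague Dawley rats; plasma collected at 0.25, 0.5, 1, 2, 4 and 6 hr; analytes in plasma quantified by LC/MS/MS.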

Rattus norvegicus [7] = assay: AUClast in Sprague-Dawley rat assessed as nicotinuric acid at 100 mg/kg, po administered as single dose measured up to 6 hrs post dose by LC/MS/MS analysis; type: ADME, organism-based; design: dose 100 mg/kg, time < 6 hr, route oral; settings: in vivo; procedure, shortened: as §1
Intestine [8] = assay: Drug metabolism in Sprague-Dawley rat intestine assessed as niacin formation at 300 mg/kg, qd administered through oral gavage for 7 days measured 2 hrs post last dose by LC/MS/MS analysis; type: ADME, organism-based; settings: in vivo
Intestine [9] = assay: Drug metabolism in Sprague-Dawley rat intestine assessed as niacin linker metabolite N-(2-aminoethyl)nicotinamide formation at 300 mg/kg, qd administered through oral gavage for 7 days measured 2 hrs post last dose by LC/MS/MS analysis; type: ADME, organism-based; settings: in vivo
[10] = Drug uptake in Sprague-Dawley rat intestine at 300 mg/kg, qd administered through oral gavage for 7 days measured 2 hrs post last dose by LC/MS/MS analysis; type: ADME, organism-based; settings: read-out: Drug uptake
Liver [11] = assay: Drug metabolism in Sprague-Dawley rat liver assessed as salicylic acid formation at 300 mg/kg, po administered for 7 days measured 4 hrs post dose on day 7; type: ADME, organism-based; settings: in vivo
Procedure, shortened: (§2)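 Male Sprague Dawley rats, groups of 4, dosed orally at 300 mg/kg once daily for 14 days. Animals killed on days 1, 3, 7 and 14, with plasma, brain, epididymal fat, liver and muscle taken 4 hr after dosing. Parent, salicylic acid and salicyluric acid were measured.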

[12] = Drug uptake in Sprague-Dawley rat epididymal fat at 300 mg/kg, po administered for 7 days measured 4 hrs post dose on day 7; type: ADME, organism-based, Epididymal fat pad; settings: read-out: Drug uptake; procedure, shortened: as §2
Plasma [13] = assay: Drug metabolism in Sprague-Dawley rat plasma assessed as salicyluric acid formation at 300 mg/kg, po measured up to 24 hrs post dose; type: ADME, organism-based; settings: in vivo
Procedure, shortened: (§3)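 Single oral dose of 300 mg/kg to Sprague Dawley rats. Plasma collected at 0, 0.5, 1, 2, 4, 8 and 24 hr. Analytes were the parent, the salicylate-linker and linker-DHA metabolites, salicylic acid and salicyluric acid; Cmax and AUClast derived.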

Liver [14] = assay: Drug metabolism in Sprague-Dawley rat liver assessed as salicyluric acid formation at 300 mg/kg, po administered for 7 days measured 4 hrs post dose on day 7; type: ADME, organism-based; settings: in vivo; procedure, shortened: as §2
[15] = Drug metabolism in Sprague-Dawley rat epididymal fat assessed as salicyluric acid formation at 300 mg/kg, po administered for 7 days measured 4 hrs post dose on day 7; type: ADME, organism-based, Epididymal fat pad; settings: in vivo; procedure, shortened: as §2
Rattus norvegicus [16] = assay: Cmax in Sprague-Dawley rat assessed as salicylate-linker metabolite N-(2-aminoethyl)-2-hydroxy-benzamide at 300 mg/kg, po measured up to 24 hrs post dose; type: ADME, organism-based; design: dose 300 mg/kg, route oral; settings: in vivo; procedure, shortened: as §3

Drug metabolism (Liver [11]) [ng/g] | concentration at 4 h [12] [ng/g] | Drug metabolism (Plasma [13]) | Drug metabolism (Liver [14]) [ng/g] | Drug metabolism [15] [ng/g] | Cmax (Rattus norvegicus [16]) [ng/mL] | SMILES | inhibition [1] | concentration at 2 h [2] [ng/g] | Drug metabolism (Plasma [3]) [ng/mL] | Cmax [4] [ng/mL] | Stability (Plasma [5]) | inhibition (Mus musculus) | Cmax [6] [ng/mL] | AUClast (Rattus norvegicus [7]) [ng·h/mL] | Drug metabolism (Intestine [8]) [ng/g] | Drug metabolism (Intestine [9]) [ng/g] | concentration at 2 h [10] [ng/g]
– | – | – | – | – | – | CC/C=C\C/C=C\C/C=C\C/C=C\C/C=C\CCCC(=O)NCCNC(=O)c1cccnc1 | Active | 7.5 | 1.1 | 35 | Stable | Active | 212 | 3484 | 279 | 23899 | 6750
235.91 | 772 | metabolite_detected | 506.48 | 203.71 | 484 | CC/C=C\C/C=C\C/C=C\C/C=C\C/C=C\C/C=C\CCC(=O)NCCNC(=O)c1ccccc1O [EDASALONEXENT] | – | – | – | – | – | – | – | – | – | – | –
